Source: ChEMBL document CHEMBL5634206, “Chiral hydroxymethyl-1H,3H-pyrrolo[1,2-c]thiazoles: the search for selective p53-activating agents for colorectal cancer therapy” (RSC Med Chem, 2024)
pIC50: −log10 of the molar value.

Key:
HCT-116 [1] = assay: Antiproliferative activity against wildtype p53 expressing human HCT-116 cells assessed as inhibition of cell growth incubated for 48 hrs by SRB assay; assay type: functional, cell-based; conditions: for pIC50: Homo sapiens, HCT-116, 48 h, read-out: IC50
In short: (§1)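 Isogenic HCT116 p53+/+ and p53−/− pair from B. Vogelstein, grown as monolayers in RPMI-1640 with 2 mM L-glutamine and 10% heat-inactivated FBS at 37 °C, 5% CO2. Cells seeded at 5 × 10^3 per well for 24 h, then given serial dilutions from 0.2 to 50 μM for 48 h. IC50 read by sulforhodamine B staining.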

HCT-116 [2] = assay: Antiproliferative activity against human HCT-116 cells expressing p53-/- assessed as inhibition of cell growth incubated for 48 hrs by SRB assay; assay type: functional, cell-based; conditions: for pIC50: Homo sapiens, HCT-116, 48 h, read-out: IC50; in short: as §1
MDA-MB-231 = assay: Antiproliferative activity against human MDA-MB-231 cells assessed as inhibition of cell growth incubated for 48 hrs by SRB assay; assay type: functional, cell-based; conditions: MDA-MB-231, 48 h
In short: (§2)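 MDA-MB-231 and PANC-1 cells grown in high-glucose DMEM (4.5 g L−1) with L-glutamine, sodium pyruvate and 10% heat-inactivated FBS at 37 °C, 5% CO2. After seeding 5 × 10^3 cells per well for 24 h, cells received serial dilutions of 0.2–50 μM for 48 h. IC50 by SRB. Mean ± SD of 3 independent experiments.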

A-375 = assay: Antiproliferative activity against human A-375 cells assessed as inhibition of cell growth incubated for 48 hrs by SRB assay; assay type: functional, cell-based; conditions: A-375, 48 h
In short: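 A375 melanoma cells grown as monolayers in RPMI-1640 with 2 mM L-glutamine and 10% heat-inactivated FBS at 37 °C, 5% CO2. Seeded at 5 × 10^3 cells per well for 24 h, then exposed to serial dilutions (0.2–50 μM) for 48 h. IC50 determined by SRB. Mean ± SD of 3 independent experiments.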

PANC-1 = assay: Antiproliferative activity against human PANC-1 cells assessed as inhibition of cell growth incubated for 48 hrs by SRB assay; assay type: functional, cell-based; conditions: PANC-1, 48 h; in short: as §2
[3] = Selectivity ratio of IC50 for antiproliferative activity against human HCT-116 cells expressing p53-/- to IC50 for antiproliferative activity against wildtype p53 expressing human HCT-116 cells; assay type: functional
HCT-116 [4] = assay: Potency index, ratio of test compound IC50 to MANIO IC50 for antiproliferative activity against wildtype p53 expressing human HCT-116 cells assessed as inhibition of cell growth incubated for 48 hrs by SRB assay

SMILES | pIC50 (HCT-116 [1]) | pIC50 (HCT-116 [2]) | pIC50 (MDA-MB-231) | pIC50 (A-375) | pIC50 (PANC-1) | IC50 (HCT-116 [1]; hct-116) | IC50 (HCT-116 [2]; hct-116) | Ratio IC50 [3] | Ratio IC50 (HCT-116 [4])
Cc1c(CO)cc2n1CSC2 | 4.55 | < 4.30 | – | – | – | – | – | – | –
Cc1c(CO)cc2n1[C@@H](c1ccccc1)SC2 | 5.18 | < 4.30 | < 4.30 | 4.40 | < 4.30 | – | – | – | –
Cc1c(CO)c(CO)c2n1[C@@H](C)SC2 | 4.48 | 4.34 | – | – | – | – | – | – | –
Cc1c(CO)c(CO)c2n1[C@@H](c1cccc3ccccc13)SC2 | – | – | – | – | – | Not Determined(Insoluble) | Not Determined(Insoluble) | – | –
COc1cc([C@H]2SCc3c(CO)c(CO)c(C)n32)cc(OC)c1OC | < 4.30 | < 4.30 | – | – | – | – | – | – | –
OCc1cn2c(c1CO)CS[C@@H]2c1ccccc1 | 4.69 | < 4.30 | – | – | – | – | – | – | –
Cc1c(CO)c(CO)c2n1[C@@H](c1ccccc1)S(=O)(=O)C2 | < 4.82 | < 4.30 | – | – | – | – | – | – | –
Cc1c(CO)c(CO)c2n1[C@@H](c1cccc3cccnc13)SC2 | 5.12 | < 4.30 | < 4.30 | 4.61 | 4.76 | – | – | – | –
Cc1c(CO)c(CO)c2n1[C@H](c1ccccc1)SC2 | – | 4.32 | < 4.30 | 4.88 | 4.38 | – | – | ~50 | –
Cc1cc(CO)c2n1[C@H](c1ccccc1)SC2 | 6.85 | 4.74 | < 4.30 | < 4.30 | < 4.30 | – | – | 129 | –
COc1ccc([C@H]2SCc3c(CO)c(CO)c(C)n32)cc1 | 5.34 | < 4.30 | < 4.30 | < 4.30 | < 4.30 | – | – | – | –
Cc1c(CO)c(CO)c2n1[C@@H](c1ccc(O)cc1)SC2 | 4.78 | < 4.30 | – | – | – | – | – | – | –
Cc1c(CO)c(CO)c2n1[C@H](c1ccccc1)SC2(C)C | 4.61 | 4.65 | – | – | – | – | – | – | –
Cc1c(CO)c(CO)c2n1[C@@H](c1ccccc1)SC2 | 5.29 | 4.29 | < 4.30 | 4.84 | 4.48 | – | – | – | 5
Cc1c(CO)c(CO)c2n1[C@H](C)SC2 | 4.50 | 4.37 | – | – | – | – | – | – | –
OCc1nn2c(c1CO)CSC2 | < 4.30 | < 4.30 | – | – | – | – | – | – | –
COc1ccc([C@@H]2SCc3c(CO)c(CO)c(C)n32)cc1 | 5.83 | 4.63 | 4.78 | 4.64 | < 4.30 | – | – | – | –
Cc1cc(CO)c2n1[C@@H](c1ccccc1)SC2 | 4.53 | < 4.30 | – | – | – | – | – | – | –
Cc1c(CO)c(CO)c2n1[C@@H](Cc1ccccc1)SC2 | 4.79 | 4.54 | – | – | – | – | – | – | –
Cc1c(CO)cc2n1[C@H](c1ccccc1)SC2 | 6.00 | 5.36 | 4.62 | 4.93 | 4.46 | – | – | – | –
Cc1c(CO)c(CO)c2n1[C@@H](c1ccc(F)cc1)SC2 | 5.35 | 4.49 | < 4.30 | 4.44 | 4.70 | – | – | – | –
